Results on seven compounds are retold here after ChEMBL document CHEMBL3098002, “Cassaine diterpene alkaloids from Erythrophleum fordii and their anti-angiogenic effect” (Bioorg Med Chem Lett, 2014).

Calls of active or inactive are those of the source. The calls are words filed in the database; no cut-off is given here.

The subject of series [1] is HUVEC. Put plainly: Antiangiogenic activity against HUVEC assessed as inhibition of capillary-like tube formation at 3 ug/ml after 15 hrs by Matrigel assay relative to control. The format is functional. Particulars: Homo sapiens. An outline of the steps: (§1)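 HUVECs were grown in M199 with 20% FBS, 1% penicillin/streptomycin, 0.01% heparin and ECGS on 0.2% gelatin-coated plates at 37 °C in 5% CO2. For the assay, 1 × 10^4 cells were suspended in medium containing compound and added onto polymerized Matrigel at 37 °C. Cultures were photographed at ×100 and tubes counted. Values were normalized to solvent controls (100%), n = 3, mean ± SD.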

In series [2] the test system is HUVEC. Put plainly: Cytotoxicity against HUVEC assessed as cell viability at 3 to 30 ug/ml after 48 hrs by MTT assay. Particulars: human. The format is cell-based. An outline of the steps: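 HUVECs were grown on gelatin-coated plates to 80% confluency, then treated for 48 h alongside a 0.1% DMSO control. MTT was added to a final 0.05% for 3 h at 37 °C. Formazan was dissolved in DMSO and read at 570 nm against 630 nm reference. Viability was expressed as a percentage of untreated cells.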
(Tetrazolium dyes change colour on reduction, which living cells bring about.)

The test system of series [3] is HUVEC. Kind of series: Antiangiogenic activity against HUVEC assessed as inhibition of capillary-like tube formation at 30 ug/ml after 15 hrs by Matrigel assay relative to control. Type of series: functional. Particulars: Homo sapiens. An outline of the steps:
as §1

The subject of series [4] is HUVEC. Put plainly: Cytotoxicity against HUVEC at 3 to 30 ug/ml by LDH release assay. Particulars: human. Type of series: cell-based. On the technique in general: LDH in the medium is a marker of cell lysis.
Series [5] deals with HUVEC. Kind of series: Antiangiogenic activity against HUVEC assessed as inhibition of capillary-like tube formation at 3 to 30 ug/ml after 15 hrs by Matrigel assay relative to control. The format is functional, cell-based. Particulars: Homo sapiens. The method, boiled down: as §1

One may read the inhibition as the percentage by which the read-out fell short of the control. For the compound `COC(=O)[C@@]1(C)[C@@H](OC(C)=O)CC[C@@]2(C)[C@H]1[C@@H](O)C(=O)[C@H]1[C@@H](C)/C(=C/C(=O)N(C)CCO)CC[C@@H]12`, in the series with HUVEC [1], the inhibition result was “Active”. In addition, in the series on HUVEC [2], the Activity result was “Non-toxic”.

Regarding `COC(=O)[C@@]1(C)CCC[C@@]2(C)[C@H]1[C@@H](O)C(=O)[C@H]1[C@@H](C)/C(=C/C(=O)N(C)CCO)CC[C@@H]12`, the inhibition entry with HUVEC [1] is “Active”. In addition, in the series with HUVEC [2], the Activity result is listed as “Non-toxic”.

With `COC(=O)[C@]1(C)[C@@H]2CC[C@H]3[C@@H](C)/C(=C/C(=O)N(C)CCO)CC[C@@H]3[C@@]2(C)CC[C@@H]1O`, in the series with HUVEC [1], the inhibition entry is “Active”. Moreover, the Activity result in the series with HUVEC [2] is on record as “Non-toxic”.

On to `COc1cc(/C=C/C(=O)CC(=O)/C=C/c2ccc(O)c(OC)c2)ccc1O` [CURCUMIN], for which, in the series with HUVEC [1], the inhibition at 3 µg/mL was 45%.

Take `COC(=O)[C@@]1(C)CCC[C@@]2(C)[C@H]1CC(=O)[C@H]1[C@@H](C)/C(=C/C(=O)N(C)CCO)CC[C@@H]12`: the inhibition result with HUVEC [1] was “Active”. The Activity result in the series on HUVEC [2] is given as “Non-toxic”.

For the compound `COC(=O)[C@@]1(C)[C@@H](OC(C)=O)CC[C@@]2(C)[C@H]1CC(=O)[C@H]1[C@@H](C)/C(=C/C(=O)N(C)CCO)CC[C@@H]12`, the inhibition at 30 µg/mL in the series with HUVEC [3] was determined as 4.5%. Further, the inhibition at 3 µg/mL in the series on HUVEC [1] came out at 42%. Besides, the Activity entry in the series on HUVEC [4] is “Toxic”; in the series on HUVEC [2] it was “Non-toxic”. In addition, the inhibition result in the series on HUVEC [5] is “Active”.

With `COC(=O)[C@]1(C)[C@@H]2CC(=O)[C@H]3[C@@H](C)/C(=C/C(=O)N(C)CCO)CC[C@@H]3[C@@]2(C)CC[C@@H]1O`, the inhibition entry in the series with HUVEC [1] was “Active”. For the same compound, the Activity entry with HUVEC [2] is on record as “Non-toxic”.
